Activity calls are given as the source filed them. The calls are words filed in the database; no cut-off is given here.
Assays:
[1] = Therapeutic index, ratio IC50 for human Hep2 cells to IC50 for normal human fibroblasts; format: cell-based, HEp-2; conditions: Hep2 cells versus normal human fibroblasts, read-out: Ratio IC50
Method in brief: (§1)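 IC50 values came from an MTT assay. Cells were seeded at 3000 per well and dosed the next day, with each concentration in quadruplicate. After 72 h at 37 °C, MTT (20 µg/well) was added for 4 h; formazan was dissolved in DMSO and read at 545 nm. Each experiment was done three times. Normal skin fibroblasts were used at 32 and 36 population doublings. T.I. = tumor-cell IC50 / fibroblast IC50.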

HeLa [2] = test: Cell cycle arrest in human HeLa cells assessed as accumulation at S phase at 21 uM after 48 hrs by propidium iodide staining -based flow cytometry (reference value: 26.3 %); format: functional
Method in brief: (§2)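 HeLa seeded at 100 000 cells/well, treated next day with 0.78, 7 or 21 µM for 24, 48 or 72 h. Adherent plus floating cells collected, PBS-washed, fixed overnight in 70% ethanol at −20 °C, RNase A 30 µg/ml 1 h RT, propidium iodide 16.7 µg/ml 30 min dark; DNA content by flow cytometry, phase percentages including subG1 reported.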

HeLa [3] = test: Cell cycle arrest in human HeLa cells assessed as accumulation at G2/M phase at 7 uM after 24 hrs by propidium iodide staining -based flow cytometry (reference value: 11.7 %); format: functional; method in brief: as §2
HeLa [4] = test: Induction of Grp78 expression in human HeLa cells at 7 uM after 16 to 48 hrs by Western blot analysis; format: functional, cell-based
Method in brief: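 Logarithmically growing HeLa cells were exposed to varying concentrations for 48 h, or to 7 µM for varying times. Cell extracts were run on 10% SDS gels and transferred to nitrocellulose. Membranes were blocked in 5% milk and probed with anti-Grp78 (1:1000, overnight, 4 °C), then an HRP secondary (1:5000, 2 h, RT). Detection was by ECL, with ERK2 reprobing as the loading control.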

HeLa [5] = test: Induction of apoptotis in human HeLa cells assessed as morphological changes at 7 uM after 48 hrs by acridine orange and […] staining based epifluorescent microscopic analysis; format: functional, cell-based
Method in brief: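 After 48 h at 7 µM, adherent and floating HeLa cells were pooled and resuspended in medium. AO (15 µg/mL stock) and EtBr (50 µg/mL stock) were added. Under epifluorescence, apoptosis was scored from condensed chromatin and apoptotic bodies, which distinguish it from necrosis.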

[6] = Therapeutic index, ratio IC50 for human HeLa cells to IC50 for normal human fibroblasts; format: cell-based; conditions: HeLa cells versus normal human fibroblasts, read-out: Ratio IC50; method in brief: as §1
HeLa [7] = test: Cell cycle arrest in human HeLa cells assessed as accumulation at S phase at 21 uM after 24 hrs by propidium iodide staining -based flow cytometry(reference value: 27.7 %); format: functional; method in brief: as §2
HeLa [8] = test: Induction of reactive oxygen species generation in human HeLa cells after 8 hrs by FACS analysis; format: functional, cell-based
Method in brief: (§3)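 Logarithmically growing HeLa cells were preloaded with 10 µM CM-H2DCFDA for 1 h. They were then exposed to 7, 20 or 40 µM for 8 h, or to 7 µM for 2, 4 or 6 h. Cells were trypsinized, fixed in cold 80% methanol, resuspended in PBS and read for fluorescence by flow cytometry. The positive control was 0.01% H2O2 for 30 min.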

[9] = Therapeutic index, ratio IC50 for human MIAPaCa2 cells to IC50 for normal human fibroblasts; format: cell-based, MIA PaCa-2; conditions: MIAPaCa2 cells versus normal human fibroblasts, read-out: Ratio IC50; method in brief: as §1
HeLa [10] = test: Cell cycle arrest in human HeLa cells assessed as accumulation at S phase at 0.78 uM after 24 hrs by propidium iodide staining -based flow cytometry (reference value: 27.7 %); format: functional; method in brief: as §2
[11] = Therapeutic index, ratio IC50 for human SW620 cells to IC50 for normal human fibroblasts; format: cell-based, SW-620; conditions: SW620 cells versus normal human fibroblasts, read-out: Ratio IC50; method in brief: as §1
SW480 = test: Cytotoxicity against human SW480 cells after 72 hrs by MTT assay; format: functional, cell-based; conditions: SW480, 72 h
Method in brief: (§4)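 MTT assay: 3000 cells/well seeded, compound added next day, each concentration in quadruplicate, 72 h at 37 °C; medium replaced with 20 µg MTT/well for 4 h, formazan dissolved in DMSO, OD 545 nm. […] Fibroblasts: normal skin fibroblasts from donor, DMEM/10% FBS, used at 32 and 36 population doublings.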

HeLa [12] = test: Cell cycle arrest in human HeLa cells assessed as accumulation at S phase at 7 uM after 24 hrs by propidium iodide staining -based flow cytometry (reference value: 27.7 %); format: functional; method in brief: as §2
HeLa [13] = test: Cell cycle arrest in human HeLa cells assessed as accumulation at subG1 phase at 21 uM after 72 hrs by propidium iodide staining -based flow cytometry (reference value: 7.2 %); format: functional; method in brief: as §2
[14] = Stability of the compound in DMSO after 26.25 hrs by LC/MS/MS analysis in presence of 10% FBS; format: physicochemical; conditions: cattle, DMSO with 10% FBS; read-out: Stability
HeLa [15] = test: Cell cycle arrest in human HeLa cells assessed as accumulation at G0/G1 phase at 0.78 uM after 48 hrs by propidium iodide staining -based flow cytometry (reference value: 63.8 %); format: functional; method in brief: as §2
HeLa [16] = test: Cytotoxicity against human HeLa cells after 72 hrs by MTT assay; format: functional, cell-based
MIA PaCa-2 = test: Cytotoxicity against human MIAPaCa2 cells after 72 hrs by MTT assay; format: functional, cell-based; conditions: MIA PaCa-2, 72 h; method in brief: as §4
HeLa [17] = test: Cell cycle arrest in human HeLa cells assessed as accumulation at G2/M phase at 0.78 uM after 72 hrs by propidium iodide staining -based flow cytometry (reference value: 9.7 %); format: functional; method in brief: as §2
HEp-2 = test: Cytotoxicity against human Hep2 cells after 72 hrs by MTT assay; format: functional, cell-based; conditions: HEp-2, 72 h; method in brief: as §4
HeLa [18] = test: Cell cycle arrest in human HeLa cells assessed as accumulation at S phase at 7 uM after 72 hrs by propidium iodide staining -based flow cytometry (reference value: 23.5 %); format: functional; method in brief: as §2
HeLa [19] = test: Induction of reactive oxygen species generation in human HeLa cells at 7 uM after 6 hrs by FACS analysis; format: functional, cell-based; method in brief: as §3
HeLa [20] = test: Cell cycle arrest in human HeLa cells assessed as accumulation at S phase at 21 uM after 72 hrs by propidium iodide staining -based flow cytometry (reference value: 23.5 %); format: functional; method in brief: as §2
HeLa [21] = test: Cell cycle arrest in human HeLa cells assessed as accumulation at G0/G1 phase at 7 uM after 24 hrs by propidium iodide staining -based flow cytometry (reference value: 60.6 %); format: functional; method in brief: as §2
HeLa [22] = test: Cell cycle arrest in human HeLa cells assessed as accumulation at subG1 phase at 7 uM after 72 hrs by propidium iodide staining -based flow cytometry (reference value: 7.2 %); format: functional; method in brief: as §2
[23] = Cytotoxicity against cisplatin-resistant human CA3ST cells after 72 hrs by MTT assay; format: functional, cell-based; method in brief: as §4
[24] = Cytotoxicity against human Fibroblast cells after 72 hrs by MTT assay; format: cell-based; method in brief: as §4
HeLa [25] = test: Cell cycle arrest in human HeLa cells assessed as accumulation at subG1 phase after 24 to 72 hrs by propidium iodide staining -based flow cytometry; format: functional; method in brief: as §2
HeLa [26] = test: Cell cycle arrest in human HeLa cells assessed as accumulation at subG1 phase at 0.78 uM after 72 hrs by propidium iodide staining -based flow cytometry (reference value: 7.2 %); format: functional; method in brief: as §2

**Q.** For `CC(=O)N(/N=N/c1ccc([N+](=O)[O-])cc1Cl)c1ccc([N+](=O)[O-])cc1Cl`, which selectivity ratio [1] is on record?
**A.** 0.044

**Q.** And the Activity (HeLa [2])?
**A.** 15.2%

**Q.** And the Activity (HeLa [3])?
**A.** 10%

**Q.** What about the Activity (HeLa [4]) of the same compound?
**A.** Active

**Q.** And the Activity (HeLa [5])?
**A.** Active

**Q.** And the selectivity ratio [6]?
**A.** 0.045

**Q.** What about the Activity (HeLa [7]) of the same compound?
**A.** 20.2%

**Q.** What about the Activity (HeLa [8]) of the same compound?
**A.** Dose-dependent effect

**Q.** What about the selectivity ratio [9] of the same compound?
**A.** 0.037

**Q.** What about the Activity (HeLa [10]) of the same compound?
**A.** 15.1%

**Q.** What about the selectivity ratio [11] of the same compound?
**A.** 0.032

**Q.** And the IC50 (SW480)?
**A.** 0.53 µM

**Q.** And the Activity (HeLa [12])?
**A.** 20.8%

**Q.** What about the Activity (HeLa [13]) of the same compound?
**A.** 80.2%

**Q.** And the remaining at 26.25 h [14]?
**A.** 57%

**Q.** What about the Activity (HeLa [15]) of the same compound?
**A.** 74.5%

**Q.** And the IC50 (HeLa [16])?
**A.** 0.63 µM

**Q.** And the IC50 (MIA PaCa-2)?
**A.** 0.52 µM

**Q.** What about the Activity (HeLa [17]) of the same compound?
**A.** 8.4%

**Q.** And the IC50 (HEp-2)?
**A.** 0.62 µM

**Q.** And the Activity (HeLa [18])?
**A.** 15.2%

**Q.** And the Activity (HeLa [19])?
**A.** Active

**Q.** And the Activity (HeLa [20])?
**A.** 12.6%

**Q.** And the Activity (HeLa [21])?
**A.** 69.3%

**Q.** What about the Activity (HeLa [22]) of the same compound?
**A.** 33%

**Q.** What about the IC50 [23] of the same compound?
**A.** 0.63 µM

**Q.** What about the IC50 [24] of the same compound?
**A.** 14 µM

**Q.** What about the Activity (HeLa [25]) of the same compound?
**A.** Dose-dependent effect

**Q.** What about the Activity (HeLa [26]) of the same compound?
**A.** 17.6%
